In ChEMBL document CHEMBL5096236, “Development of Fluorinated Peptoid-Based Histone Deacetylase (HDAC) Inhibitors for Therapy-Resistant Acute Leukemia” (J Med Chem, 2022):
The source made the active and inactive calls. The calls are words filed in the database; no cut-off is given here.

Experiments:
Histone deacetylase 1 = Histone deacetylase 1 (Homo sapiens, UniProt Q13547); experiment: Inhibition of recombinant human C-terminal FLAG/His-tagged HDAC1 (1 to 482 residues) expressed in Sf9 insect cells using Z-Lys(Ac)-AMC as fluorogenic substrate incubated for 90 mins by microplate reader analysis
[1] = biological target: T1, Protein deacetylase HDAC6 (Homo sapiens, UniProt Q9UBN7); experiment: Inhibition of recombinant human N-terminal GST-tagged HDAC6 (1 to 1215 residues) expressed in Sf9 insect cells using Z-Lys(Ac)-AMC as fluorogenic substrate incubated for 90 mins by microplate reader analysis
T1 sequence (Q9UBN7 whole entry): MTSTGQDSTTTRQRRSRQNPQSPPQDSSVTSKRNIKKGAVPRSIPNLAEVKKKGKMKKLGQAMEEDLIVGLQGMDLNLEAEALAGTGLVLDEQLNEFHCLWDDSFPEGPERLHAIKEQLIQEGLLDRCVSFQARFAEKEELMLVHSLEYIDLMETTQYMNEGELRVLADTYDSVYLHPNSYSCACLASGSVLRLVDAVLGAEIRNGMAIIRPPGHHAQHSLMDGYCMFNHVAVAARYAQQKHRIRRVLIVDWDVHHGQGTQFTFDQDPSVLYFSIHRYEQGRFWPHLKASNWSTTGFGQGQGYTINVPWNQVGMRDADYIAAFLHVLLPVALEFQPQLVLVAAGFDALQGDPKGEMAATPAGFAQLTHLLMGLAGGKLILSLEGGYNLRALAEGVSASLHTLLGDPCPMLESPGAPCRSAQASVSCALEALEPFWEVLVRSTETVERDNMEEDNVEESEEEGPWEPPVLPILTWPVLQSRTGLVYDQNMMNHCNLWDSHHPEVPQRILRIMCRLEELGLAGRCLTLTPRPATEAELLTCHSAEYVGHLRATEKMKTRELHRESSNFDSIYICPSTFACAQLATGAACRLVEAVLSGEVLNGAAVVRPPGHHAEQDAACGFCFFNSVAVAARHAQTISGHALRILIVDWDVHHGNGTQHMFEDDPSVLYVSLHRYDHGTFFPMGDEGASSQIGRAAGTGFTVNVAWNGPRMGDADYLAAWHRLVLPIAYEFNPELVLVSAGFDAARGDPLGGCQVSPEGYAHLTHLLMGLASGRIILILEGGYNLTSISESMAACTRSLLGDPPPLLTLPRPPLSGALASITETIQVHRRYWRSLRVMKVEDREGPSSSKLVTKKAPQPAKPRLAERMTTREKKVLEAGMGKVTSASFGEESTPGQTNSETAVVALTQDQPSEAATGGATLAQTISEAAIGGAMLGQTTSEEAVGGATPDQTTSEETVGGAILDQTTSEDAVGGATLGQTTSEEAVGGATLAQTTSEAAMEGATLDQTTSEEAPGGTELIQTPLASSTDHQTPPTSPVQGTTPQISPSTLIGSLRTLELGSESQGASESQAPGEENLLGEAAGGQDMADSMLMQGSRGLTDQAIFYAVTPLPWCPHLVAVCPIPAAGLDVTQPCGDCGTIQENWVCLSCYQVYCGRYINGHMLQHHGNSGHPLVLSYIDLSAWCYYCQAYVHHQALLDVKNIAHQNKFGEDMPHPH

HAL-01 = experiment: cells; format: functional, cell-based; details: Homo sapiens, HAL-01, 72 h
HL-60 [2] = experiment: cells; format: functional, cell-based; details: Homo sapiens, HL-60, 72 h
Jurkat = experiment: cells; format: functional, cell-based; details: Homo sapiens, 72 h
Histone deacetylase 2 = Histone deacetylase 2 (Homo sapiens, UniProt Q92769); experiment: Inhibition of recombinant human C-terminal FLAG-tagged HDAC2 (1 to 488 residues) expressed in Sf9 insect cells using Z-Lys(Ac)-AMC as fluorogenic substrate incubated for 90 mins by microplate reader analysis
Summary of the method: (§1)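 Compound incubated with ZMAL (Z-Lys(Ac)-AMC; 21.43 μM solution) and enzyme at 37 °C for 90 min. Trypsin (0.4 mg/mL) added, 30 min at 37 °C. […] Duplicates, ≥2 independent experiments. SI = IC50 (HDAC2 or 3)/IC50 (HDAC6).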

[3] = biological target: Histone deacetylase 3/Nuclear receptor corepressor 2 (HDAC3/NCoR2) (Homo sapiens, UniProt O15379); experiment: Inhibition of C-terminal His-tagged recombinant human HDAC3 (1 to 428 residues)/N-terminal GST-tagged recombinant human NCoR2 (395 to 489 residues) co-expressed in Sf9 cells using Z-Lys(Ac)-AMC as fluorogenic substrate incubated for 90 mins by microplate reader analysis; summary of the method: as §1
HL-60 [4] = experiment: Induction of apoptosis in human HL-60 cells assessed as increase in total apoptotic cells at 1 to 5 uM incubated for 48 hrs by annexin V and propidium iodide staining based flow cytometry analysis; format: functional, cell-based; details: dose 1-5 µM
Summary of the method: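 HL60 cells (RPMI 1640 GlutaMax, 10-20% FCS, 37°C, 5% CO₂) exposed to compound or control at 1 or 5 μM for 48 h, then stained with annexin V and propidium iodide and analysed by flow cytometry; n=3.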

[5] = biological target: T2, Histone deacetylase (Homo sapiens) (UniProt Q13547+O15379+Q9UBN7+Q92769+Q9UQL6+Q8WUI4+Q9BY41+Q96DB2+P56524+Q9UKV0+Q969S8); experiment: Inhibition of HDAC in human HL-60 cells assessed as increase in alpha tubulin acetylation incubated for 24 hrs by immunoblot analysis; format: cell-based; details: dose lower […], dose upper 296.0 nM, DDE = dose-dependent effect
[6] = biological target: T2, Histone deacetylase (Homo sapiens); experiment: Inhibition of HDAC in human HL-60 cells assessed as increase in Ac-H3 levels incubated for 24 hrs by immunoblot analysis; format: cell-based; details: dose lower […], dose upper 296.0 nM, DDE = dose-dependent effect
HL-60 [7] = experiment: Synergistic cytotoxicity against human HL-60 cells assessed as increase in synergy score at 0.1 to 2 uM incubated for 72 hrs in presence of DNA methyltransferase inhibitor, decitabine by CellTiter-Glo luminescent assay; format: functional, cell-based; details: dose 0.1-2 µM
Summary of the method: (§2)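 AML cells treated 72 h in an 8×8 dose matrix: compound 0.1–2 μM and decitabine 0.25–10 μM, logarithmically spaced. Viability by CellTiter-Glo luminescence. Synergy scored with the ZIP model in SynergyFinder.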

MOLM-13 = experiment: Synergistic cytotoxicity against human MOLM-13 cells assessed as increase in synergy score at 0.1 to 2 uM incubated for 72 hrs in presence of […] inhibitor, decitabine by CellTiter-Glo luminescent assay; format: functional, cell-based; details: dose 0.1-2 µM; summary of the method: as §2
[8] = biological target: T2, Histone deacetylase (Homo sapiens); experiment: Inhibition of HDAC in human HL-60 cells assessed as increase in Ac-H3 levels at 0.15 uM incubated for 24 hrs in presence of DNA methyltransferase inhibitor, decitabine by immunoblot analysis; format: cell-based
Summary of the method: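 HL60 cells treated for 24 h with compound alone or combined with decitabine at indicated concentrations. Acetylated H3 detected by immunoblotting.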

Histone deacetylase 4 = Histone deacetylase 4 (Homo sapiens, UniProt P56524); experiment: Inhibition of recombinant human N-terminal GST-tagged/C-terminal His-tagged HDAC4 (627 to 1084 residues) expressed in baculovirus infected Sf9 insect cells using Boc-Lys (trifluoroacetyl)-AMC as substrate incubated for 90 mins by microplate reader analysis
Summary of the method: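 HDAC4 enzyme in Tris-HCl pH 8.0 buffer with NaCl, KCl, MgCl₂ and 0.1 mg/mL BSA, max. 1% DMSO. Trypsin (1.0 mg/mL) added, 30 min. Three-parameter log(inhibitor) fit. Duplicates, ≥2 experiments, mean ± SD. SI = IC50 HDAC4/IC50 HDAC6.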

[9] = biological target: T2, Histone deacetylase (Homo sapiens); experiment: Inhibition of HDAC in human HL-60 cells assessed as increase in alpha tubulin acetylation at 6 to 36 uM incubated for 24 hrs by immunoblot analysis; format: cell-based; details: dose 6-36 µM

Histone deacetylase 1, sequence (Q13547 whole entry, the tested form may be a part): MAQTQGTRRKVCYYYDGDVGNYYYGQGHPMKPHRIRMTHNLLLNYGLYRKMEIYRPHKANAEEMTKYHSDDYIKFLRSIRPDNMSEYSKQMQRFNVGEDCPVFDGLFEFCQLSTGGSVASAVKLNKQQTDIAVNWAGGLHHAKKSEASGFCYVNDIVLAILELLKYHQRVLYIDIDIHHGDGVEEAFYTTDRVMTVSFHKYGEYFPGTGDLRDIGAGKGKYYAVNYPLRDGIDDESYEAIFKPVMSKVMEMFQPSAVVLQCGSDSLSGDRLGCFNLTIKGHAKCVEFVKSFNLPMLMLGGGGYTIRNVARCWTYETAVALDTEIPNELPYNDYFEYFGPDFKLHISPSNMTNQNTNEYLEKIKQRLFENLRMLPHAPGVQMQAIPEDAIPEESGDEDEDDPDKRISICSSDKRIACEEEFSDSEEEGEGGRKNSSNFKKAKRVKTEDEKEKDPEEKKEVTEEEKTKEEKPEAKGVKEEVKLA
Histone deacetylase 2, sequence (Q92769 whole entry, the tested form may be a part): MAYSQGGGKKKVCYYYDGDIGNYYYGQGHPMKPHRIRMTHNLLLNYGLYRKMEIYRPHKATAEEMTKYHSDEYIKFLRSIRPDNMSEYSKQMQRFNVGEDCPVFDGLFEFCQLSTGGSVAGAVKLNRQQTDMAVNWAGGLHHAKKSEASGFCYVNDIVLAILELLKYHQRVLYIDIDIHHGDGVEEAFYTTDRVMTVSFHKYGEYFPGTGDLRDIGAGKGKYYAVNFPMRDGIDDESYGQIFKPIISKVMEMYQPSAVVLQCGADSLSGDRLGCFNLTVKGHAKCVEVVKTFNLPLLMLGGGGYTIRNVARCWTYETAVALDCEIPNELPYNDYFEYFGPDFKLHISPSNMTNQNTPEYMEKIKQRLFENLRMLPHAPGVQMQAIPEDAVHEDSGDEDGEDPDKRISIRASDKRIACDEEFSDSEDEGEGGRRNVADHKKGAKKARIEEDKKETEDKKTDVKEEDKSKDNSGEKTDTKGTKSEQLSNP
Histone deacetylase 3/Nuclear receptor corepressor 2 (HDAC3/NCoR2), sequence (O15379 whole entry, the tested form may be a part): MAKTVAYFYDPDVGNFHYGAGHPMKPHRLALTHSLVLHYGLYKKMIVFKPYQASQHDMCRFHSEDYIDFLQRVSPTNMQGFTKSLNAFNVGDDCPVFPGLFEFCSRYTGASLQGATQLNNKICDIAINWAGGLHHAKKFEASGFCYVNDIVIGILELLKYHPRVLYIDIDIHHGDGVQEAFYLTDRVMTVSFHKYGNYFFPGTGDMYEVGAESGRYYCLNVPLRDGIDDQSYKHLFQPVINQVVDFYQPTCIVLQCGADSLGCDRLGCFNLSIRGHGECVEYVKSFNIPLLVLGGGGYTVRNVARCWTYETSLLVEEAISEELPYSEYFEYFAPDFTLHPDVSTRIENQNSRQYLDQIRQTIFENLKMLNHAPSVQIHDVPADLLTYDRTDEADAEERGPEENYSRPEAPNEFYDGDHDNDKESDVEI
Histone deacetylase 3/Nuclear receptor corepressor 2 (HDAC3/NCoR2), sequence (Q9Y618 whole entry, further chain, the tested form may be a part): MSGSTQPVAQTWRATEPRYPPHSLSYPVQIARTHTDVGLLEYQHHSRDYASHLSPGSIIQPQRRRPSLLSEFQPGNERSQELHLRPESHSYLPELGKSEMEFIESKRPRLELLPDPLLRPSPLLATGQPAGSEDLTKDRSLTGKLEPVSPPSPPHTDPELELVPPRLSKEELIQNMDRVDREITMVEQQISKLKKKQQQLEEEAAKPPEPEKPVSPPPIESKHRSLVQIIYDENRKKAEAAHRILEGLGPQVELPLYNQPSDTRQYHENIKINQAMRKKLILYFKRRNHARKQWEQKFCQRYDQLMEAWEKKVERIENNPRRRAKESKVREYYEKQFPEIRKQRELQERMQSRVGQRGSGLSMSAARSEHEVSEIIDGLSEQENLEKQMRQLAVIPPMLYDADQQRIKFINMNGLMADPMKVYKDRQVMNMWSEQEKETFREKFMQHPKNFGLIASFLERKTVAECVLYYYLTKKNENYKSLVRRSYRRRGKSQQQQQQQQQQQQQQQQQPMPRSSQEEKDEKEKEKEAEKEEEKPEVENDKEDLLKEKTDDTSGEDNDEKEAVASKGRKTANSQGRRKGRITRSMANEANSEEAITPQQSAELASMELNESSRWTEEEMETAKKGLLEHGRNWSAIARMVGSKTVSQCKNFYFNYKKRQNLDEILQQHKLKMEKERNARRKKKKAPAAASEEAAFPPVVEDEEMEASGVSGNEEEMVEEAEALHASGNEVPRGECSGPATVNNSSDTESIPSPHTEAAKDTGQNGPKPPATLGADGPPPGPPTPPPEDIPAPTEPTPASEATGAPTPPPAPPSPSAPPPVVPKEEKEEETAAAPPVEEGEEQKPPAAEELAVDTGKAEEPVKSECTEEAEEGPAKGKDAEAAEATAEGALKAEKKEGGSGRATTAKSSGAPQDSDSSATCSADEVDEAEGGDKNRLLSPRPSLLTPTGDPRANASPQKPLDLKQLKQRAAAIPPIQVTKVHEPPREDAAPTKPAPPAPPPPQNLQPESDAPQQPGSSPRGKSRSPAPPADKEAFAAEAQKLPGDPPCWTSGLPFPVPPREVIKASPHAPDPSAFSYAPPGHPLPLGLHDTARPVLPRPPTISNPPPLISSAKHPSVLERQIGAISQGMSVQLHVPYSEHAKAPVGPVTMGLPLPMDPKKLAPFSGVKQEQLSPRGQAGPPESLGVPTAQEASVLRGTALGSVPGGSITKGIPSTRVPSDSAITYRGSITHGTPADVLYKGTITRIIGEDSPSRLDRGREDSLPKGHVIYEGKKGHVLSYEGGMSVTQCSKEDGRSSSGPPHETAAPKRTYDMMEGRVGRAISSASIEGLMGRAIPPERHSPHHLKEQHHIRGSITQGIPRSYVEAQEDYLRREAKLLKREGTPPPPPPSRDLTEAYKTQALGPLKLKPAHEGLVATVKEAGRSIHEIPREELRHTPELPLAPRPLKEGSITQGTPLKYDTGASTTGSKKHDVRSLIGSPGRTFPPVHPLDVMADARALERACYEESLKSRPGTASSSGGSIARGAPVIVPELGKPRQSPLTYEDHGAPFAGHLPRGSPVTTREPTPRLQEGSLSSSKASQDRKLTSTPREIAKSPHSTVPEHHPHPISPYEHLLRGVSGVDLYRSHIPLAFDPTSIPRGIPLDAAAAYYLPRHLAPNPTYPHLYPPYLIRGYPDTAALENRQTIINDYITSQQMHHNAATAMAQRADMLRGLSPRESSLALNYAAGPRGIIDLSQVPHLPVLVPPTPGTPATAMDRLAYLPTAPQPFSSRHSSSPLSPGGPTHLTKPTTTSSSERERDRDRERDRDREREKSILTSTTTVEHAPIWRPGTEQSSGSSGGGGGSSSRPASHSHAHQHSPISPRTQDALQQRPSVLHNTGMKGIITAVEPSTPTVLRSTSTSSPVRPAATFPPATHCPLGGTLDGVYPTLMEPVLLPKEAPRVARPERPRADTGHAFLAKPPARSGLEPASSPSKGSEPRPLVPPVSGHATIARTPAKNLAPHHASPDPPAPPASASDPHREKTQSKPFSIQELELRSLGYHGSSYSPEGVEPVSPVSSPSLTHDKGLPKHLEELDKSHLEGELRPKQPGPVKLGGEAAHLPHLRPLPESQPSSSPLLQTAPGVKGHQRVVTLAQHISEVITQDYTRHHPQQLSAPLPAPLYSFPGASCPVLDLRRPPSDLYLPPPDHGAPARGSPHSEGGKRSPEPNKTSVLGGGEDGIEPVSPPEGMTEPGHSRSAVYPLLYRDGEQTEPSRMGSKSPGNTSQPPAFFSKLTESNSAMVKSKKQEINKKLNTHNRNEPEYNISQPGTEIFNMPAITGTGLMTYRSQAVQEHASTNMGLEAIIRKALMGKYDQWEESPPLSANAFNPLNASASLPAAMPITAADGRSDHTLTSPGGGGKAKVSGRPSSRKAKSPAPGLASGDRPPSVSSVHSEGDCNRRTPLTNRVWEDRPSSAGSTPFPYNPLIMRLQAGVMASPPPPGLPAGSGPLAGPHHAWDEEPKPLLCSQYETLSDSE
Histone deacetylase 4, sequence (P56524 whole entry, the tested form may be a part): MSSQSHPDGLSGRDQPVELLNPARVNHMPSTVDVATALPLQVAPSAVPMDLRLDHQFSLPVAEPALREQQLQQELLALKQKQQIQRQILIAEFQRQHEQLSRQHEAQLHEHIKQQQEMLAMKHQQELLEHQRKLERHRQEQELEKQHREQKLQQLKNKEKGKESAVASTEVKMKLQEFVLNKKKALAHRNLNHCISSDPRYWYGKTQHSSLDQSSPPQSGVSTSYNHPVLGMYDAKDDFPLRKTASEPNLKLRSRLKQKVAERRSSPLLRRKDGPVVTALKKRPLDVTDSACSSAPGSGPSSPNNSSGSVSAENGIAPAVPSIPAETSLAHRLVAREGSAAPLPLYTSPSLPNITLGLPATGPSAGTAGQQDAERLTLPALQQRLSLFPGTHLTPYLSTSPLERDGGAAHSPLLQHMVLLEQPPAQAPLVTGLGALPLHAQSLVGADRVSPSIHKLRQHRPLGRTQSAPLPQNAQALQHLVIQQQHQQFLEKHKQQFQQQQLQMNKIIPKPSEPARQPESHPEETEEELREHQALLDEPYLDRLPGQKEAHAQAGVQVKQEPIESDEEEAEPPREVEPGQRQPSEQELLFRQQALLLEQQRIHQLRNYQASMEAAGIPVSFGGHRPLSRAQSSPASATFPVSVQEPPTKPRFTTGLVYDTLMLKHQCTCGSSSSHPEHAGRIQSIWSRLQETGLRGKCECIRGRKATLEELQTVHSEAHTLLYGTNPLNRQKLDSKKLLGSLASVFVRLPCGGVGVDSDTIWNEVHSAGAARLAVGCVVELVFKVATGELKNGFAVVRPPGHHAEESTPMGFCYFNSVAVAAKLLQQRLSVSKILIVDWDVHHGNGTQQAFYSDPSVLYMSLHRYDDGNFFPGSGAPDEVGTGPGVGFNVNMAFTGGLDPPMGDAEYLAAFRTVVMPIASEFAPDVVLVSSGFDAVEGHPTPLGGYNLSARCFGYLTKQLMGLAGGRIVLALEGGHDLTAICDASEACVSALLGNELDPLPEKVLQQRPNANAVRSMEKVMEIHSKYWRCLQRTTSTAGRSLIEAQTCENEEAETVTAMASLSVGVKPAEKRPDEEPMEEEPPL

SMILES | IC50 (Histone deacetylase 1) | IC50 [1] | IC50 (HAL-01) | other results
COc1ccccc1C(=O)N(CC(=O)NC1CCCCC1)Cc1ccc(C(=O)NO)cc1F | 1.5 µM | 0.02 µM | > 25 µM | –
Cc1cc(C)cc(C(=O)N(CC(=O)NC(C)(C)C)Cc2ccc(C(=O)NO)cc2F)c1 | 0.573 µM | 0.024 µM | – | –
O=C(NO)c1ccc(CC(=O)N(CCO)c2ccccc2)cc1 | – | – | 13.9 µM | IC50 (HL-60 [2]): 11.3 µM; IC50 (Jurkat): 16.1 µM
CC(C)(C)NC(=O)CN(Cc1ccc(C(=O)NO)cc1F)C(=O)c1ccccc1F | 1.18 µM | 0.026 µM | – | –
Cc1ccccc1C(=O)N(CC(=O)NC1CCCCC1)Cc1ccc(C(=O)NO)cc1F | 0.938 µM | 0.018 µM | – | –
CC(C)(C)NC(=O)CN(Cc1ccc(C(=O)NO)cc1F)C(=O)c1ccccc1Cl | 3.47 µM | 0.021 µM | – | –
Cc1cc(C)cc(C(=O)N(CC(=O)NC2CCCCC2)Cc2ccc(C(=O)NO)cc2)c1 | 0.249 µM | 0.04 µM | – | –
Cc1ccccc1C(=O)N(CC(=O)NC(C)(C)C)Cc1ccc(C(=O)NO)cc1 | – | – | – | IC50 (Histone deacetylase 1; sf9): 2.41 µM; IC50 ([1]; sf9): 0.051 µM
CC(C)(C)NC(=O)CN(Cc1ccc(C(=O)NO)cc1F)C(=O)c1ccccc1C(F)(F)F | 2.33 µM | 0.027 µM | > 25 µM | IC50 (Jurkat): > 25 µM
COc1ccccc1C(=O)N(CC(=O)NC(C)(C)C)Cc1ccc(C(=O)NO)cc1 | – | – | – | IC50 (Histone deacetylase 1; sf9): 3.11 µM; IC50 ([1]; sf9): 0.038 µM
O=C(CN(Cc1ccc(C(=O)NO)cc1F)C(=O)c1ccccc1F)NC1CCCCC1 | – | 0.018 µM | – | –

Now from value to compound, other results behind:

IC50 (Histone deacetylase 1) | IC50 [1] | IC50 (HAL-01) | SMILES | other results
1.75 µM | 0.027 µM | – | Cc1ccccc1C(=O)N(CC(=O)NC(C)(C)C)Cc1ccc(C(=O)NO)cc1F | –
0.066 µM | 0.016 µM | – | CN(C)c1ccc(C(=O)N(CC(=O)NC2CCCCC2)Cc2ccc(C(=O)NO)cc2F)cc1 | –
0.158 µM | 0.02 µM | – | CN(C)c1ccc(C(=O)N(CC(=O)NC(C)(C)C)Cc2ccc(C(=O)NO)cc2F)cc1 | –
– | 0.02 µM | – | Cc1cc(C)cc(C(=O)N(CC(=O)NC2CCCCC2)Cc2ccc(C(=O)NO)cc2F)c1 | –
1.45 µM | – | – | O=C(CN(Cc1ccc(C(=O)NO)cc1F)C(=O)c1ccccc1C(F)(F)F)NC1CCCCC1 | IC50 (Jurkat): > 25 µM
0.013 µM | – | 0.375 µM | CN(C)c1ccc(C(=O)N(CC(=O)NCc2ccccc2)Cc2ccc(C(=O)NO)cc2F)cc1 | IC50 (Histone deacetylase 2): 0.014 µM; IC50 (Histone deacetylase 2; record 2): 0.014 µM; IC50 [3]: 0.021 µM; IC50 (HL-60 [2]): 0.218 µM; IC50 (Jurkat): 0.285 µM; Activity (HL-60 [4]): Active; inhibition [5]: Dde; inhibition [6]: Dde; Activity (HL-60 [7]): Active; Activity (MOLM-13): Active; inhibition [8]: Active
0.005 µM | 0.011 µM | – | CN(C)c1ccc(C(=O)N(CC(=O)NCc2ccccc2)Cc2ccc(C(=O)NO)cc2)cc1 | –
8.01 µM | – | > 25 µM | CC(C)c1ccccc1C(=O)N(CC(=O)NC(C)(C)C)Cc1ccc(C(=O)NO)cc1F | IC50 (Histone deacetylase 2): 4.48 µM; IC50 [3]: 8.35 µM; IC50 (Histone deacetylase 4): > 10 µM; IC50 (Jurkat): > 25 µM; Activity (HL-60 [4]): Active; inhibition [9]: Active
1.75 µM | 0.017 µM | > 25 µM | COc1ccccc1C(=O)N(CC(=O)NC(C)(C)C)Cc1ccc(C(=O)NO)cc1F | –
0.077 µM | 0.013 µM | 2.75 µM | Cc1cc(C)cc(C(=O)N(CC(=O)NCc2ccccc2)Cc2ccc(C(=O)NO)cc2F)c1 | IC50 (HL-60 [2]): 9.15 µM; IC50 (Jurkat): 6.23 µM
